≈ marks a conversion by molar mass, not a printed value.
Key:
Type in all cases: functional
Clostridioides difficile [1] = test: Antimicrobial activity against Clostridium difficile isolate 61 by Etest
In short: (§1)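 Rifampin Etest strips were run on brucella blood agar following the manufacturer's instructions to give an MIC. Clinical isolates were typed by HindIII REA.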

Clostridioides difficile [2] = test: Antimicrobial activity against rifaximin-resistant Clostridium difficile isolate 21 expressing RpoB H502N and R505K mutants by agar dilution method
In short: (§2)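 MICs were found by the CLSI reference agar dilution method for anaerobes, with endpoints read per M11-A7 and C. difficile […] as control. Rifaximin was dissolved in methanol, diluted in 0.1 M phosphate buffer pH 7.4 with 0.45% SDS, and tested at 0.0009–256 μg/ml. Rifampin was dissolved in methanol, diluted in water, and tested at 0.00001–256 μg/ml.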

Clostridioides difficile [3] = test: Antimicrobial activity against rifaximin-resistant Clostridium difficile isolate 4 expressing RpoB S488T and R505K mutants by agar dilution method; in short: as §2
Clostridioides difficile [4] = test: Antimicrobial activity against Clostridium difficile isolate 47 by Etest; in short: as §1
Clostridioides difficile [5] = test: Antimicrobial activity against Clostridium difficile isolate 11 by agar dilution method
In short: (§3)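 MIC by CLSI reference agar dilution for anaerobes, with endpoints read per M11-A7 and C. difficile […] as control. Rifaximin was dissolved in methanol, diluted in 0.1 M phosphate buffer pH 7.4 plus 0.45% SDS, and tested at 0.0009–256 μg/ml. Rifampin was dissolved in methanol, diluted in water, and tested at 0.00001–256 μg/ml.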

Clostridioides difficile [6] = test: Antimicrobial activity against Clostridium difficile isolate 40 by Etest; in short: as §1
Clostridioides difficile [7] = test: Antimicrobial activity against Clostridium difficile isolate 56 by Etest; in short: as §1
Clostridioides difficile [8] = test: Antimicrobial activity against Clostridium difficile isolate 63 by agar dilution method
In short: (§4)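 CLSI reference agar dilution for anaerobes, with endpoints read per guideline M11-A7. Rifaximin was dissolved in methanol, diluted in 0.1 M phosphate buffer pH 7.4 with 0.45% SDS, and tested at 0.0009–256 μg/ml. Rifampin was dissolved in methanol, diluted in water, and tested at 0.00001–256 μg/ml. Control strain: C. difficile ATCC 70005. Isolates were typed by HindIII REA.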

Clostridioides difficile [9] = test: Antimicrobial activity against Clostridium difficile isolate 20 by agar dilution method; in short: as §3
Clostridioides difficile [10] = test: Antimicrobial activity against Clostridium difficile isolate 55 by agar dilution method
In short: as §4, with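 “dilution method” for “dilution”, “(pH 7.4)” for “pH 7.4”, “μg/ml.” for “μg/ml. Control strain:”, “[…] served as control.” for “70005.”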

Clostridioides difficile [11] = test: Antimicrobial activity against rifaximin-resistant Clostridium difficile isolate 21 expressing RpoB H502N and R505K mutants by Etest
In short: (§5)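 Rifampin Etest on clinical C. difficile isolates typed by HindIII REA, run per the strip manufacturer's instructions on brucella blood agar, with the MIC read from the strip.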

Clostridioides difficile [12] = test: Antimicrobial activity against rifaximin-resistant Clostridium difficile isolate 24 expressing RpoB H502N and R505K mutants by Etest; in short: as §5
Clostridioides difficile [13] = test: Antimicrobial activity against Clostridium difficile isolate 1 by Etest
In short: (§6)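 Rifampin MIC by Etest strip on brucella blood agar, run per the strip maker's instructions. Isolates were HindIII REA-typed clinical C. difficile.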

Clostridioides difficile [14] = test: Antimicrobial activity against Clostridium difficile isolate 2 by agar dilution method; in short: as §3
Clostridioides difficile [15] = test: Antimicrobial activity against Clostridium difficile isolate 53 by Etest; in short: as §1
Clostridioides difficile [16] = test: Antimicrobial activity against Clostridium difficile isolate 33 by agar dilution method; in short: as §3
Clostridioides difficile [17] = test: Antimicrobial activity against Clostridium difficile isolate 54 by Etest; in short: as §1
Clostridioides difficile [18] = test: Antimicrobial activity against rifaximin-resistant Clostridium difficile isolate 67 expressing RpoB H502N and R505K mutants by agar dilution method; in short: as §2
Clostridioides difficile [19] = test: Antimicrobial activity against Clostridium difficile isolate 8 by agar dilution method; in short: as §4
Clostridioides difficile [20] = test: Antimicrobial activity against Clostridium difficile isolate 70 by agar dilution method; in short: as §4
Clostridioides difficile [21] = test: Antimicrobial activity against Clostridium difficile isolate 80 by Etest
In short: (§7)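 Rifampin MIC by Etest on brucella blood agar, run per the strip manufacturer's instructions, against clinical isolates typed by HindIII REA.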

Clostridioides difficile [22] = test: Antimicrobial activity against Clostridium difficile isolate 36 by agar dilution method; in short: as §3
Clostridioides difficile [23] = test: Antimicrobial activity against Clostridium difficile isolate 10 by agar dilution method; in short: as §3
Clostridioides difficile [24] = test: Antimicrobial activity against Clostridium difficile isolate 28 by agar dilution method; in short: as §3
Clostridioides difficile [25] = test: Antimicrobial activity against rifaximin-resistant Clostridium difficile isolate 64 expressing RpoB H502R mutant by agar dilution method; in short: as §2
Clostridioides difficile [26] = test: Antimicrobial activity against Clostridium difficile isolate 78 by Etest; in short: as §7
Clostridioides difficile [27] = test: Antimicrobial activity against Clostridium difficile isolate 1 by agar dilution method; in short: as §3
Clostridioides difficile [28] = test: Antimicrobial activity against Clostridium difficile isolate 37 by Etest; in short: as §6
Clostridioides difficile [29] = test: Antimicrobial activity against Clostridium difficile isolate 34 by agar dilution method; in short: as §3
Clostridioides difficile [30] = test: Antimicrobial activity against Clostridium difficile isolate 31 by agar dilution method; in short: as §3
Clostridioides difficile [31] = test: Antimicrobial activity against Clostridium difficile isolate 41 by agar dilution method
In short: as §4, with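 “dilution method” for “dilution”, “(pH 7.4)” for “pH 7.4”, “μg/ml.” for “μg/ml. Control strain:”, “[…] served as control.” for “70005.”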

Clostridioides difficile [32] = test: Antimicrobial activity against Clostridium difficile isolate 56 by agar dilution method
In short: as §4, with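 “dilution method” for “dilution”, “(pH 7.4)” for “pH 7.4”, “μg/ml.” for “μg/ml. Control strain:”, “[…] served as control.” for “70005.”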

Clostridioides difficile [33] = test: Antimicrobial activity against Clostridium difficile isolate 78 by agar dilution method; in short: as §4
Clostridioides difficile [34] = test: Antimicrobial activity against Clostridium difficile isolate 76 by Etest; in short: as §7
Clostridioides difficile [35] = test: Antimicrobial activity against rifaximin-resistant Clostridium difficile isolate 68 expressing RpoB H502Y mutant by Etest; in short: as §5
Clostridioides difficile [36] = test: Antimicrobial activity against Clostridium difficile isolate 46 by agar dilution method
In short: as §4, with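 “dilution method” for “dilution”, “(pH 7.4)” for “pH 7.4”, “μg/ml.” for “μg/ml. Control strain:”, “[…] served as control.” for “70005.”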

Clostridioides difficile [37] = test: Antimicrobial activity against Clostridium difficile isolate 35 by Etest; in short: as §6
Clostridioides difficile [38] = test: Antimicrobial activity against Clostridium difficile isolate 3 by Etest; in short: as §6
Clostridioides difficile [39] = test: Antimicrobial activity against Clostridium difficile isolate 16 by Etest; in short: as §6
Clostridioides difficile [40] = test: Antimicrobial activity against Clostridium difficile isolate 77 by agar dilution method; in short: as §4
Clostridioides difficile [41] = test: Antimicrobial activity against Clostridium difficile isolate 23 by Etest; in short: as §6
Clostridioides difficile [42] = test: Antimicrobial activity against Clostridium difficile isolate 79 by Etest; in short: as §7
Clostridioides difficile [43] = test: Antimicrobial activity against Clostridium difficile isolate 47 by agar dilution method
In short: as §4, with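 “dilution method” for “dilution”, “(pH 7.4)” for “pH 7.4”, “μg/ml.” for “μg/ml. Control strain:”, “[…] served as control.” for “70005.”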

Clostridioides difficile [44] = test: Antimicrobial activity against Clostridium difficile isolate 19 by agar dilution method; in short: as §3
Clostridioides difficile [45] = test: Antimicrobial activity against Clostridium difficile isolate 43 by Etest; in short: as §1
Clostridioides difficile [46] = test: Antimicrobial activity against Clostridium difficile isolate 39 by agar dilution method
In short: as §4, with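 “dilution method” for “dilution”, “(pH 7.4)” for “pH 7.4”, “μg/ml.” for “μg/ml. Control strain:”, “[…] served as control.” for “70005.”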

Clostridioides difficile [47] = test: Antimicrobial activity against Clostridium difficile isolate 61 by agar dilution method
In short: as §4, with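 “dilution method” for “dilution”, “(pH 7.4)” for “pH 7.4”, “μg/ml.” for “μg/ml. Control strain:”, “[…] served as control.” for “70005.”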

Clostridioides difficile [48] = test: Antimicrobial activity against Clostridium difficile isolate 39 by Etest; in short: as §1
Clostridioides difficile [49] = test: Antimicrobial activity against Clostridium difficile isolate 49 by Etest; in short: as §1
Clostridioides difficile [50] = test: Antimicrobial activity against Clostridium difficile isolate 58 by Etest; in short: as §1
Clostridioides difficile [51] = test: Antimicrobial activity against Clostridium difficile isolate 25 by Etest; in short: as §6

For CO[C@H]1/C=C/O[C@@]2(C)Oc3c(C)c(O)c4c(O)c(c(/C=N/N5CCN(C)CC5)c(O)c4c3C2=O)NC(=O)/C(C)=C\C=C\[C@H](C)[C@H](O)[C@@H](C)[C@@H](O)[C@@H](C)[C@H](OC(C)=O)[C@@H]1C [RIFAMPIN], the MIC (Clostridioides difficile [1]) was under 2 ng/mL, the MIC (Clostridioides difficile [2]) was over 256000 ng/mL and the MIC (Clostridioides difficile [3]) was over 256000 ng/mL. It also gave an MIC (Clostridioides difficile [4]) of under 2 ng/mL, an MIC (Clostridioides difficile [5]) of 0.06 ng/mL (≈ 0.0729 nM) and an MIC (Clostridioides difficile [6]) of under 2 ng/mL. For the same compound, the MIC (Clostridioides difficile [7]) was under 2 ng/mL, the MIC (Clostridioides difficile [8]) was 0.4 ng/mL (≈ 0.486 nM) and the MIC (Clostridioides difficile [9]) was 0.9 ng/mL (≈ 1.09 nM). For the same compound, the MIC (Clostridioides difficile [10]) was 0.9 ng/mL (≈ 1.09 nM), the MIC (Clostridioides difficile [11]) was over 32000 ng/mL and the MIC (Clostridioides difficile [12]) was over 32000 ng/mL. For the same compound, the MIC (Clostridioides difficile [13]) was under 2 ng/mL, the MIC (Clostridioides difficile [14]) was 0.06 ng/mL (≈ 0.0729 nM) and the MIC (Clostridioides difficile [15]) was under 2 ng/mL. The MIC (Clostridioides difficile [16]) was 0.9 ng/mL (≈ 1.09 nM), the MIC (Clostridioides difficile [17]) was under 2 ng/mL and the MIC (Clostridioides difficile [18]) was over 256000 ng/mL. It also gave an MIC (Clostridioides difficile [19]) of 0.06 ng/mL (≈ 0.0729 nM), an MIC (Clostridioides difficile [20]) of 0.06 ng/mL (≈ 0.0729 nM) and an MIC (Clostridioides difficile [21]) of under 2 ng/mL. It also gave an MIC (Clostridioides difficile [22]) of 0.9 ng/mL (≈ 1.09 nM), an MIC (Clostridioides difficile [23]) of 0.06 ng/mL (≈ 0.0729 nM) and an MIC (Clostridioides difficile [24]) of 0.9 ng/mL (≈ 1.09 nM). It also gave an MIC (Clostridioides difficile [25]) of over 256000 ng/mL, an MIC (Clostridioides difficile [26]) of under 2 ng/mL and an MIC (Clostridioides difficile [27]) of 0.06 ng/mL (≈ 0.0729 nM). It also gave an MIC (Clostridioides difficile [28]) of under 2 ng/mL, an MIC (Clostridioides difficile [29]) of 0.9 ng/mL (≈ 1.09 nM) and an MIC (Clostridioides difficile [30]) of 0.9 ng/mL (≈ 1.09 nM). The MIC (Clostridioides difficile [31]) was 0.9 ng/mL (≈ 1.09 nM), the MIC (Clostridioides difficile [32]) was 0.9 ng/mL (≈ 1.09 nM) and the MIC (Clostridioides difficile [33]) was 0.06 ng/mL (≈ 0.0729 nM). It also gave an MIC (Clostridioides difficile [34]) of under 2 ng/mL, an MIC (Clostridioides difficile [35]) of over 32000 ng/mL and an MIC (Clostridioides difficile [36]) of 0.9 ng/mL (≈ 1.09 nM). The MIC (Clostridioides difficile [37]) was under 2 ng/mL, the MIC (Clostridioides difficile [38]) was 4 ng/mL (≈ 4.86 nM) and the MIC (Clostridioides difficile [39]) was under 2 ng/mL. For the same compound, the MIC (Clostridioides difficile [40]) was 0.06 ng/mL (≈ 0.0729 nM), the MIC (Clostridioides difficile [41]) was under 2 ng/mL and the MIC (Clostridioides difficile [42]) was under 2 ng/mL. The MIC (Clostridioides difficile [43]) was 0.9 ng/mL (≈ 1.09 nM), the MIC (Clostridioides difficile [44]) was 0.9 ng/mL (≈ 1.09 nM) and the MIC (Clostridioides difficile [45]) was under 2 ng/mL. The MIC (Clostridioides difficile [46]) was 0.9 ng/mL (≈ 1.09 nM), the MIC (Clostridioides difficile [47]) was 0.9 ng/mL (≈ 1.09 nM) and the MIC (Clostridioides difficile [48]) was under 2 ng/mL. It also gave an MIC (Clostridioides difficile [49]) of under 2 ng/mL, an MIC (Clostridioides difficile [50]) of under 2 ng/mL and an MIC (Clostridioides difficile [51]) of under 2 ng/mL.
